For 18 compounds, IC50 and inhibition results are on record in ChEMBL document CHEMBL3352570, “ST7612AA1, a thioacetate-ω(γ-lactam carboxamide) derivative selected from a novel generation of oral HDAC inhibitors” (J Med Chem, 2014).

Usually IC50 stands for the point on the concentration scale where inhibition reaches its midpoint. Low values mean greater potency, high ones weaker potency.

Structures are written as SMILES. Active and inactive are the calls of the source. No cut-off for these calls is given here.

Assay [1] has as its system NCI-H460. As to the kind of experiment: Cytotoxicity against human NCI-H460 cells after 24 hrs by SRB assay. Type of assay: functional, cell-based. The conditions noted are these: NCI-H460, 24 h. In outline:
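NCI-H460 cells were grown in RPMI-1640 with L-glutamine, 10% heat-inactivated FCS and 50 μg/mL gentamicin. Cells were seeded at about 10% confluence and allowed to recover for 24 h. They were exposed to varying concentrations for 24 h, washed, then cultured a further 48 h. Surviving cells were measured by SRB. IC50 is the 50% reduction in cell number versus vehicle, from dose–response curve fitting; means of at least three experiments.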
In general terms: In SRB staining, fixed cells bind dye roughly in proportion to their protein.

The target in assay [2] is T1, Histone deacetylase 11 (Homo sapiens, UniProt Q96DB2).
T1 sequence (Q96DB2 whole entry): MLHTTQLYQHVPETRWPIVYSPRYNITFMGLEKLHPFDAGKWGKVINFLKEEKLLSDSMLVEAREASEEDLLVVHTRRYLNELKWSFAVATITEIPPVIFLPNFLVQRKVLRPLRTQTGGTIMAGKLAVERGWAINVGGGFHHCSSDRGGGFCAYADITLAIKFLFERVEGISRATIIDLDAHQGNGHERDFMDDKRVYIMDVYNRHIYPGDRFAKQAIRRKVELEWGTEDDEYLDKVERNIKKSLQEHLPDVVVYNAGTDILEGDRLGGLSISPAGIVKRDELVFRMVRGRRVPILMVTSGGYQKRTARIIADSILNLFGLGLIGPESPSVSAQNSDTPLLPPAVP
As to the kind of experiment: Inhibition of HDAC11 (unknown origin) using fluorogenic tetrapeptide RHKK(Ac) substrate by fluorescence assay.

Assay [3] deals with T2, Histone deacetylase 2 (Homo sapiens, UniProt Q92769). The assay is described as follows: Inhibition of HDAC2 (unknown origin) using fluorogenic tetrapeptide RHKK(Ac) substrate at <50 uM by fluorescence assay. In outline: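 Fluorogenic assay with the tetrapeptide RHKK(Ac) substrate (p53 residues 379–382) at 50 μM.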
T2 sequence (Q92769 whole entry, the tested form may be a part): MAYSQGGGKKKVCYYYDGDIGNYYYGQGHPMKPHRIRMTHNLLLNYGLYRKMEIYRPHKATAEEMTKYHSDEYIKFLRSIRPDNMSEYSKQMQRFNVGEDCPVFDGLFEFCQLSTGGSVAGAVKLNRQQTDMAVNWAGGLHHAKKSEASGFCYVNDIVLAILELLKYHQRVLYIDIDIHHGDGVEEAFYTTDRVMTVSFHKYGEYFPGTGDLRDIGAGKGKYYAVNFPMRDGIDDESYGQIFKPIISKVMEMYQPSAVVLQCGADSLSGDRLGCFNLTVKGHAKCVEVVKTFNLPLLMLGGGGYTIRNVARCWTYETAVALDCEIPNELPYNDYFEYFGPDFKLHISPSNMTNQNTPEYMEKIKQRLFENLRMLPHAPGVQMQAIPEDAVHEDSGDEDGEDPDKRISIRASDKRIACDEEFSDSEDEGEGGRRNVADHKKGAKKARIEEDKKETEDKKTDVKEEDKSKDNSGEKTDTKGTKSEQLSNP
Assay [4] concerns the target Histone deacetylase 3 (Homo sapiens, UniProt O15379). The assay is described as follows: Inhibition of HDAC3 (unknown origin) using fluorogenic tetrapeptide RHKK(Ac) substrate by fluorescence assay.
The target in assay [5] is T3, Histone deacetylase 8 (Homo sapiens, UniProt Q9BY41).
T3 sequence (Q9BY41 whole entry): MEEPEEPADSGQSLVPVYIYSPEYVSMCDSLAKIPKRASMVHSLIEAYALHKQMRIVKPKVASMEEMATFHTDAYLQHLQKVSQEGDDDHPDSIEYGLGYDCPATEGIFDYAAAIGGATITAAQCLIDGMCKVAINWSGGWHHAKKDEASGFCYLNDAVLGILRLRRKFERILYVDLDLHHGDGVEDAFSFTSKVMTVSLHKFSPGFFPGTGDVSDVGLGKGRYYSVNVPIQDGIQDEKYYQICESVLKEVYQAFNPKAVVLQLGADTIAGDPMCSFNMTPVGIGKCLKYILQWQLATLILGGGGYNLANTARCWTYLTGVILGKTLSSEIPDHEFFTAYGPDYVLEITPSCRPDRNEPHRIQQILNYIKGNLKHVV
The assay is described as follows: Inhibition of HDAC8 (unknown origin) using fluorogenic tetrapeptide RHK(Ac)K(Ac) substrate by fluorescence assay.

The target in assay [6] is T4, Protein deacetylase HDAC6 (Homo sapiens, UniProt Q9UBN7).
T4 sequence (Q9UBN7 whole entry): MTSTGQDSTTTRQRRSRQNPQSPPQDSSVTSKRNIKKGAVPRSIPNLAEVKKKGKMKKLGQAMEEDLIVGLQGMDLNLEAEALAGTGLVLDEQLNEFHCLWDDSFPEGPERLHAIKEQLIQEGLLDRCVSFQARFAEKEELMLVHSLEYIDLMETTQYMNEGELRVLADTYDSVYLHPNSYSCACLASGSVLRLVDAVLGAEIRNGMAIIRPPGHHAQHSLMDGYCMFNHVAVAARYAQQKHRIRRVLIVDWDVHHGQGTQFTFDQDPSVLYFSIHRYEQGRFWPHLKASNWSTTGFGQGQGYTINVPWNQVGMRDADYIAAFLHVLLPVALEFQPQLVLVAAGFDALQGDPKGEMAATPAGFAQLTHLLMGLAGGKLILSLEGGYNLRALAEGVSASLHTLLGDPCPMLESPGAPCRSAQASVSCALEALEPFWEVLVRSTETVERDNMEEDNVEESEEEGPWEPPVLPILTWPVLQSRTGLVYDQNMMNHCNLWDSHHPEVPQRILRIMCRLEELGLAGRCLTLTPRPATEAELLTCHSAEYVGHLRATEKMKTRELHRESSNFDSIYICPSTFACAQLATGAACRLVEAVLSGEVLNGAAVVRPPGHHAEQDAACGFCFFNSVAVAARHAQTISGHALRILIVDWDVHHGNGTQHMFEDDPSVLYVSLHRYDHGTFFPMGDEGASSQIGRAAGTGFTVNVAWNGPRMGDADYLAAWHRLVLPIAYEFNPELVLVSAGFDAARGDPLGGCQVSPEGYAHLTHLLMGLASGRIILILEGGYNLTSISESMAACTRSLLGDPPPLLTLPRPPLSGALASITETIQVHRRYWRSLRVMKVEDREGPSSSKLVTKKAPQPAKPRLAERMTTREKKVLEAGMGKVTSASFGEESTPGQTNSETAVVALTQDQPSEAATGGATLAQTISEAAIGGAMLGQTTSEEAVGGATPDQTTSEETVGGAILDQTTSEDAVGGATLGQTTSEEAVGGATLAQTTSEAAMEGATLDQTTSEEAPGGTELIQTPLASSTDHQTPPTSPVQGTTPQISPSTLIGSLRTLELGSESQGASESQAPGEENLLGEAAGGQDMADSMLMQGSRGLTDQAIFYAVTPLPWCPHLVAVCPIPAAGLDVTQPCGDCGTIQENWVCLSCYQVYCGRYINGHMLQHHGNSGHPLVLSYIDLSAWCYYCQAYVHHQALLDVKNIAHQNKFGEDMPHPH
The assay is described as follows: Inhibition of HDAC6 (unknown origin) using fluorogenic tetrapeptide RHKK(Ac) substrate by fluorescence assay.

Assay [7] deals with Histone deacetylase 1 (Homo sapiens, UniProt Q13547). The assay is described as follows: Inhibition of HDAC1 (unknown origin) using fluorogenic tetrapeptide RHKK(Ac) substrate by fluorescence assay.
Sequence of Histone deacetylase 1 (Q13547 whole entry): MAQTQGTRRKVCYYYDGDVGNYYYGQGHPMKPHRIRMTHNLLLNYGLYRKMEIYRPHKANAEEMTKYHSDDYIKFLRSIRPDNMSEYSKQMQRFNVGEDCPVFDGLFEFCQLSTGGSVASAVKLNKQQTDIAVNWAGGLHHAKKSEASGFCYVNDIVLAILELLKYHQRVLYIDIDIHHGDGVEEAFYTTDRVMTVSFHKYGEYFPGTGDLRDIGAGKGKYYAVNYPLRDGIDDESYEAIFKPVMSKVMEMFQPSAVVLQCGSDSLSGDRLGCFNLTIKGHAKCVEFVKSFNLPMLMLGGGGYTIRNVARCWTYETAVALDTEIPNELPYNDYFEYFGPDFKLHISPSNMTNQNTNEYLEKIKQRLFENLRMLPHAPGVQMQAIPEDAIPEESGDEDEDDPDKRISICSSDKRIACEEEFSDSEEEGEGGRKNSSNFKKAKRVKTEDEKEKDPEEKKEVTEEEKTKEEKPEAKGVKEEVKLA
Assay [8] has as its target T5, Polyamine deacetylase HDAC10 (Homo sapiens, UniProt Q969S8).
T5 sequence (Q969S8 whole entry): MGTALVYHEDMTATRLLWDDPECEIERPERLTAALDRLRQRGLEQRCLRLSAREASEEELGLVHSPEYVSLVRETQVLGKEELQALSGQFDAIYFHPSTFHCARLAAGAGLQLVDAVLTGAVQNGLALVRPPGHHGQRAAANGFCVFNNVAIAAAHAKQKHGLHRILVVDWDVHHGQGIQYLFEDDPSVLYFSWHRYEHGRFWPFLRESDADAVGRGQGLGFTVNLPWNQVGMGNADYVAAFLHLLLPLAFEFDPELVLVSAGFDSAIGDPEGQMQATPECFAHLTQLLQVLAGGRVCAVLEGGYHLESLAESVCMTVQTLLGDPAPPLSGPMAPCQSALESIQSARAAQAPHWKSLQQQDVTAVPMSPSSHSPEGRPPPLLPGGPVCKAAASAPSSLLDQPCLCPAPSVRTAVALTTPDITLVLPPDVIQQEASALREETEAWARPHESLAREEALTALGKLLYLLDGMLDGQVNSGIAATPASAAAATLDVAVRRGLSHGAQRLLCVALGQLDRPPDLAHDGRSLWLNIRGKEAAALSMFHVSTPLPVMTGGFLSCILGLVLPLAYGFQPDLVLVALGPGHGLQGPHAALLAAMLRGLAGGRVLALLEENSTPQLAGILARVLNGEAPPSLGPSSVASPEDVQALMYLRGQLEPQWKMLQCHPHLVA
As to the kind of experiment: Inhibition of HDAC10 (unknown origin) using fluorogenic tetrapeptide RHKK(Ac) substrate by fluorescence assay.

For assay [9], the target named is T2, Histone deacetylase 2. The assay is described as follows: Inhibition of HDAC2 (unknown origin) using fluorogenic tetrapeptide RHKK(Ac) substrate by fluorescence assay.

Sequence of Histone deacetylase 3 (O15379 whole entry): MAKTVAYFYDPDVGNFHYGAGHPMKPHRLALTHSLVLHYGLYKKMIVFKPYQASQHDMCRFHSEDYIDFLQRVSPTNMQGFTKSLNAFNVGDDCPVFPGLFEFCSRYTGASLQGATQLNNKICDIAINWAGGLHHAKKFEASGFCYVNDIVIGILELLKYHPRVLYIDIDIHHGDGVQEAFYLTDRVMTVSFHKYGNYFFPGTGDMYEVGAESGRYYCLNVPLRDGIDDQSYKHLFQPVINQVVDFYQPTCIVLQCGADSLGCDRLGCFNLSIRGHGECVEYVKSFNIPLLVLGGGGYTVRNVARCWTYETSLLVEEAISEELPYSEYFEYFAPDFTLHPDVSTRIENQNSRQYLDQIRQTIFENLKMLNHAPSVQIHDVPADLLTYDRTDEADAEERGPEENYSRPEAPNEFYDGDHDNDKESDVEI

The compound `CC(=O)SCCCCC[C@H](NC(=O)[C@H]1CCC(=O)N1)C(=O)Nc1cccc(C)c1` displayed an IC50 in assay [1] of 40 nM. This lies in the double-digit nanomolar range.
For the compound `O=C1CCC[C@@H](C(=O)N[C@@H](CCCCCS)C(=O)N2CCc3ccccc3C2)N1`, the IC50 came out at 293 nM in assay [2]; 6330 nM in assay [4]; 2230 nM in assay [5]; 582 nM in assay [6]; 2900 nM in [7]; 6000 nM in [8]. Also, the inhibition entry in assay [3] is “inactive”.
With `CC(=O)SCCCCC[C@H](NC(=O)[C@H]1CCC(=O)N1)C(=O)Nc1cccc(C(F)(F)F)c1`, in assay [1], the IC50 came to 30 nM. In other words, the double-digit nanomolar range.
Turning to `O=C1CCC[C@@H](C(=O)N[C@@H](CCCCCSSCCCCC[C@H](NC(=O)[C@@H]2CCCC(=O)N2)C(=O)Nc2ccccc2)C(=O)Nc2ccccc2)N1`, 5400 nM corresponded to half-maximal inhibition in [1] (IC50).
`CC(=O)SCCCCC[C@H](NC(=O)[C@H]1CCCC(=O)N1)C(=O)Nc1ccccc1` yielded an IC50 in assay [1] of 100 nM.
On the same count and under the same terms, as for `CC(=O)SCCCCC[C@H](NC(=O)[C@@H]1CCCC(=O)N1)C(=O)Nc1cccc(C)c1`, the figure is 60 nM.
For `O=C1C[C@@H](C(=O)N[C@@H](CCCCCS)C(=O)Nc2ccccc2)N1`, the IC50 in assay [2] was 10 nM; in assay [4] it was 8 nM; in [9], 68 nM; in assay [5] it was 61 nM; in assay [6] it was 2 nM; in assay [7], 8 nM. Further, the midpoint of inhibition in assay [8], the IC50, lay at 9 nM.
For `Cc1cccc(NC(=O)[C@H](CCCCCS)NC(=O)[C@H]2CCC(=O)N2)c1`, the IC50 turned out to be 5 nM in assay [2]; 3 nM in assay [4]; 14 nM in assay [9]; 106 nM in assay [5]; 2 nM in assay [6]; 4 nM in assay [7]. Besides, in assay [8], the IC50 was determined as 4 nM.
As to `O=C(CCCCCCS)NCc1ccc(C(F)(F)F)cc1`, the IC50 stood at 2070 nM in assay [2]; 2710 nM in [4]; 19400 nM in assay [9]; 373 nM in assay [5]; 5300 nM in assay [6]; 5960 nM in [7]. The compound further came in with an IC50 in assay [8] of 6290 nM.
Regarding `Cc1cccc(NC(=O)[C@H](CCCCCS)NC(=O)[C@@H]2CCCC(=O)N2)c1`, the IC50 in assay [2] turned out to be 1 nM; in assay [4], 1 nM; in assay [9], 15 nM; in assay [5] it was 135 nM; in [6] it was 1 nM; in assay [7], 2 nM. In assay [8], this compound had an IC50 of 1 nM.
As for `Cc1cccc(CCNC(=O)[C@H](CCCCCS)NC(=O)[C@@H]2CCCC(=O)N2)c1`, the IC50 in assay [2] came out at 82 nM; in assay [4], 122 nM; in assay [9] it was 601 nM; in [5], 17 nM; in assay [6] it was 15 nM; in [7], 92 nM. In [8], this compound yielded an IC50 of 81 nM.
Compound `CC(=O)SCCCCC[C@H](NC(=O)[C@@H]1CCC(=O)N1)C(=O)Nc1cccc(C)c1` returned an IC50 in assay [1] of 60 nM. That is a double-digit nanomolar value.
On to `O=C1NC[C@@H](c2ccccc2)[C@H]1C(=O)N[C@@H](CCCCCS)C(=O)Nc1ccccc1`, for which the IC50 in [2] stood at 24 nM; in [4], 72 nM; in [9], 1900 nM; in assay [5], 2570 nM; in [6], 35 nM; in assay [7], 74 nM. In [8], half-maximal inhibition (IC50) was put at 14 nM.
Consider `Cc1cccc(CCNC(=O)CCCCCCS)c1`, for which the half-maximal inhibitory concentration (IC50) in [2] came out at 1870 nM; in assay [4], 2600 nM; in [9] it was 10700 nM; in assay [5], 246 nM; in assay [6], 2710 nM; in assay [7], 3210 nM. In assay [8], the IC50 worked out at 3930 nM.
With `O=C1NC[C@H](c2ccccc2)[C@@H]1C(=O)N[C@@H](CCCCCS)C(=O)Nc1ccccc1`, the IC50 is 13 nM in assay [2]; 9 nM in assay [4]; 168 nM in assay [9]; 310 nM in [5]; 4 nM in assay [6]; 32 nM in [7]. For the same compound, the IC50 in assay [8] came to 14 nM.
On to `Cc1cccc(NC(=O)[C@H](CCCCCS)NC(=O)[C@@H]2CCC(=O)N2)c1`, for which the IC50 in [2] was 62 nM; in assay [4] it was 4 nM; in assay [9] it was 13 nM; in assay [5] it was 106 nM; in assay [6], 1 nM; in [7] it was 5 nM. This compound displayed an IC50 in assay [8] of 5 nM.
For the compound `O=C1CCC[C@@H](C(=O)N[C@@H](CCCCCS)C(=O)NC2CCCC2)N1`, the IC50 in assay [2] turned out to be 89 nM; in assay [4], 98 nM; in assay [9] it was 454 nM; in assay [5], 450 nM; in assay [6] it was 6 nM; in [7] it was 160 nM. In assay [8], this compound yielded an IC50 of 189 nM.
`O=C1NC[C@H](c2ccccc2)[C@H]1C(=O)N[C@@H](CCCCCS)C(=O)Nc1ccccc1`: the IC50 in [2] came to 12 nM; in [4] it was 55 nM; in assay [9], 2230 nM; in assay [5], 2040 nM; in [6] it was 160 nM; in [7] it was 53 nM. The compound also yielded a half-inhibitory concentration (IC50) in assay [8] of 7 nM.
